“And” between values parts separate entries of the source, which are not always exact repeats. Identical values can stand only once. Like-named read-outs stand apart in the source and are kept apart here.
Key:
[1] = humans, cited from earlier work
Plasma protein binding = type: in vitro ADME; details: human
sUA = details: doses as low as; cited from earlier work
Safety assessments = type: in vivo, human; details: for Number of adverse events / Subjects with adverse events, n (%): treatment-emergent; for Number of adverse events / Subjects with adverse events, n (%) / Number of adverse events of mild severity / Number of adverse events of moderate severity / Severe/life-threatening adverse events / Subjects with adverse events of mild severity, n (%) / Subjects with adverse events of moderate severity, n (%): verinurad 15 mg
In short: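 Males with normal or impaired renal function were housed in the study centre from Day −2 until final procedures after a single 15 mg dose. Assessments covered adverse events (MedDRA v17.0), clinical laboratory tests, vital signs, ECGs and physical examinations. Clinically relevant laboratory abnormalities were graded for severity by the investigator using Rheumatology Common Toxicity Criteria v2.0.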

URAT1 = details: read-out: half-maximal inhibitory constant in inhibiting URAT1; cited from earlier work
serum urate (sUA) = test: Serum urate; type: in vivo, human; details: verinurad 15 mg; all groups
In short: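 Single 15 mg dose. Serial serum sampled on Day −1 (baseline) and Day 1 at preset times up to 72 h post-dose. Urate measured enzymatically. Percent change from baseline time-matched to Day −1, with maximal and mean changes derived per renal-function group.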

urinary uric acid = test: Urinary uric acid pharmacodynamics after verinurad 15 mg; type: in vivo, human; details: for AeUR,0–24 h amount of urinary uric acid recovered in urine, mean (SD) / FEUA,0–24 h fractional excretion of uric acid, mean (SD) / ReUR,0–24 h rate of urinary uric acid excretion, mean (SD): following verinurad 15 mg
In short: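 Total-catch urine collected at 6–12 h intervals to 72 h after a single 15 mg dose, with a Day −1 baseline. Urate and creatinine in serum and urine measured by enzymatic method.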

[2] = Urinary pharmacokinetics after single oral verinurad 15 mg; type: in vivo, human; details: for fe0–72 fraction of drug excreted in urine unchanged from time zero to 72 h, GM (95% CI): verinurad 15 mg single oral dose; for CLR0–72, GLSMR (90% CI) versus normal renal function group / Decrease in renal clearance (CLR0-72) versus normal renal function: verinurad 15 mg
In short: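 Single 15 mg dose given to males grouped by Cockcroft-Gault creatinine clearance. Total-catch urine collected at 6–12 h intervals to 72 h post-dose. Parent and metabolites quantified by validated LC-MS/MS, with the acyl-glucuronide hydrolysed by 2 M KOH and measured as total aglycone. Renal clearance and fraction excreted unchanged over 0–72 h. Ln-transformed parameters compared with the normal group by fixed-effects model; geometric mean ratios with 90% CI.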

[3] = type: in vivo, human; details: for AUC0–∞, GLSMR (90% CI) versus normal renal function group / Cmax, GLSMR (90% CI) versus normal renal function group: plasma; for AUC0–∞, GLSMR (90% CI) versus normal renal function group / Cmax, GLSMR (90% CI) versus normal renal function group / CL/F, GLSMR (90% CI) versus normal renal function group / Increase in AUC0–∞ compared to subjects with normal renal function / Increase in Cmax compared to subjects with normal renal function: verinurad 15 mg; for CL/F total body clearance, GM (95% CI): verinurad 15 mg single oral dose, fasted
In short: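 Males aged 18–85 y with sUA 4.5–10 mg/dl, grouped by Cockcroft-Gault eCrCl (normal ≥90, mild 60–<90, moderate 30–<60, severe 15–<30 ml/min). Normal group matched for age and BMI. Single 15 mg dose. Serial blood sampled up to 72 h post-dose; plasma acidified. Parent and metabolites measured by validated LC-MS/MS. Non-compartmental parameters, ln-transformed, fixed-effects model, geometric mean ratios with 90% CI versus normal.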

[4] = moderate renal impairment (N = 8)
[5] = severe renal impairment (N = 7)
[6] = verinurad 15 mg single dose, all groups
[7] = moderate renal impairment (N = 7)

fraction unbound (Plasma protein binding): 0.013 to 0.024
fe0–72 fraction of drug excreted in urine unchanged from time zero to 72 h, GM (95% CI) [2, 7]: 1.05 (0.561–1.96) %
fe0–72 fraction of drug excreted in urine unchanged from time zero to 72 h, GM (95% CI) ([2]; normal renal function (N = 8)): 0.814 (0.508–1.31) %
fe0–72 fraction of drug excreted in urine unchanged from time zero to 72 h, GM (95% CI) [2, 5]: 0.362 (0.202–0.647) %
CLR0–72, GLSMR (90% CI) versus normal renal function group ([2]; mild renal impairment): 95.4% (60.6–150)
Decrease in renal clearance (CLR0-72) versus normal renal function ([2]; mild renal impairment): 5% and 4.6%
CLR0–72, GLSMR (90% CI) versus normal renal function group ([2]; moderate renal impairment): 58.3% (30.2–113)
Decrease in renal clearance (CLR0-72) versus normal renal function ([2]; moderate renal impairment): 42%
CLR0–72, GLSMR (90% CI) versus normal renal function group ([2]; severe renal impairment): 21.2% (13.6–32.8)
Decrease in renal clearance (CLR0-72) versus normal renal function ([2]; severe renal impairment): 79%
AUC0–∞, GLSMR (90% CI) versus normal renal function group ([3]; mild renal impairment): 124% (88.8–173)
Cmax, GLSMR (90% CI) versus normal renal function group ([3]; mild renal impairment): 153% (115–203)
AUC0–∞, GLSMR (90% CI) versus normal renal function group ([3]; moderate renal impairment): 248% (168–366)
Cmax, GLSMR (90% CI) versus normal renal function group ([3]; moderate renal impairment): 173% (131–230)
AUC0–∞, GLSMR (90% CI) versus normal renal function group ([3]; severe renal impairment): 230% (146–363)
Cmax, GLSMR (90% CI) versus normal renal function group ([3]; severe renal impairment): 228% (155–336)
CL/F total body clearance, GM (95% CI) ([3]; mild renal impairment (N = 8)): 74.8 (53.7–104) L/h
CL/F total body clearance, GM (95% CI) [3, 7]: 37.3 (23.7–58.9) L/h
CL/F total body clearance, GM (95% CI) ([3]; normal renal function (N = 8)): 92.6 (68.7–125) L/h
CL/F total body clearance, GM (95% CI) [3, 5]: 40.3 (22.6–71.7) L/h
CL/F, GLSMR (90% CI) versus normal renal function group ([3]; mild renal impairment): 80.8% (57.9–113)
Increase in AUC0–∞ compared to subjects with normal renal function ([3]; mild renal impairment): 24%
Increase in Cmax compared to subjects with normal renal function ([3]; mild renal impairment): 53%
CL/F, GLSMR (90% CI) versus normal renal function group ([3]; moderate renal impairment): 40.3% (27.3–59.5)
Increase in AUC0–∞ compared to subjects with normal renal function ([3]; moderate renal impairment): 148%
Increase in Cmax compared to subjects with normal renal function ([3]; moderate renal impairment): 73%
CL/F, GLSMR (90% CI) versus normal renal function group ([3]; severe renal impairment): 43.5% (27.5–68.7)
Increase in AUC0–∞ compared to subjects with normal renal function ([3]; severe renal impairment): 130%
Increase in Cmax compared to subjects with normal renal function ([3]; severe renal impairment): 128%
Structure (SMILES): CC(C)(Sc1ccncc1-c1ccc(C#N)c2ccccc12)C(=O)O [Verinurad]
Parent drug excreted unchanged in urine ([1]; ref 21): about 2%
Parent drug excreted unchanged in urine ([1]; ref 26): about 2%
Lowest dose providing sUA lowering in humans (sUA): 2.5 mg
Subjects with TEAE possibly related to verinurad (Safety assessments; control group, oropharyngeal pain and rhinorrhea): One subject
Number of adverse events (Safety assessments; mild renal impairment (N = 8)): 3
Subjects with adverse events, n (%) (Safety assessments; mild renal impairment (N = 8)): 3 (37.5%)
Number of adverse events (Safety assessments; [4]): 2
Subjects with adverse events, n (%) (Safety assessments; [4]): 1 (12.5%)
Number of adverse events (Safety assessments; normal renal function (N = 8)): 5
Subjects with adverse events, n (%) (Safety assessments; normal renal function (N = 8)): 1 (12.5%)
Number of adverse events (Safety assessments; [5]): 2
Subjects with adverse events, n (%) (Safety assessments; [5]): 2 (28.6%)
Adverse event-related withdrawals (Safety assessments; [6]): no AE-related withdrawals
Changes in laboratory values or vital signs (Safety assessments; [6]): No clinically meaningful changes
Serious adverse events (Safety assessments; [6]): no serious AEs
Tolerability (Safety assessments; [6]): well tolerated
Number of adverse events of mild severity (Safety assessments; mild renal impairment (N = 8)): 2
Number of adverse events of moderate severity (Safety assessments; mild renal impairment (N = 8)): 1
Severe/life-threatening adverse events (Safety assessments; mild renal impairment (N = 8)): 0
Subjects with adverse events of mild severity, n (%) (Safety assessments; mild renal impairment (N = 8)): 2 (25.0%)
Subjects with adverse events of moderate severity, n (%) (Safety assessments; mild renal impairment (N = 8)): 1 (12.5%)
Number of adverse events of mild severity (Safety assessments; [4]): 1
Number of adverse events of moderate severity (Safety assessments; [4]): 1
Severe/life-threatening adverse events (Safety assessments; [4]): 0
Subjects with adverse events of mild severity, n (%) (Safety assessments; [4]): 1 (12.5%)
Subjects with adverse events of moderate severity, n (%) (Safety assessments; [4]): 1 (12.5%)
Number of adverse events of mild severity (Safety assessments; normal renal function (N = 8)): 4
Number of adverse events of moderate severity (Safety assessments; normal renal function (N = 8)): 1
Severe/life-threatening adverse events (Safety assessments; normal renal function (N = 8)): 0
Subjects with adverse events of mild severity, n (%) (Safety assessments; normal renal function (N = 8)): 1 (12.5%)
Subjects with adverse events of moderate severity, n (%) (Safety assessments; normal renal function (N = 8)): 1 (12.5%)
Number of adverse events of mild severity (Safety assessments; [5]): 1
Number of adverse events of moderate severity (Safety assessments; [5]): 1
Severe/life-threatening adverse events (Safety assessments; [5]): 0
Subjects with adverse events of mild severity, n (%) (Safety assessments; [5]): 1 (14.3%)
Subjects with adverse events of moderate severity, n (%) (Safety assessments; [5]): 1 (14.3%)
IC50 (URAT1): 36 nM
Time post-dose at which maximal percent change in sUA occurred (serum urate (sUA)): approximately 12 h
AeUR,0–24 h amount of urinary uric acid recovered in urine, mean (SD) (urinary uric acid; mild renal impairment (N = 8)): 880 (225) mg
FEUA,0–24 h fractional excretion of uric acid, mean (SD) (urinary uric acid; mild renal impairment (N = 8)): 16.2 (5.68) %
ReUR,0–24 h rate of urinary uric acid excretion, mean (SD) (urinary uric acid; mild renal impairment (N = 8)): 36.6 (9.39) mg/h
AeUR,0–24 h amount of urinary uric acid recovered in urine, mean (SD) (urinary uric acid; [7]): 707 (334) mg
FEUA,0–24 h fractional excretion of uric acid, mean (SD) (urinary uric acid; [7]): 13.0 (7.48) %
ReUR,0–24 h rate of urinary uric acid excretion, mean (SD) (urinary uric acid; [7]): 29.3 (13.8) mg/h
AeUR,0–24 h amount of urinary uric acid recovered in urine, mean (SD) (urinary uric acid; normal renal function (N = 8)): 969 (299) mg
FEUA,0–24 h fractional excretion of uric acid, mean (SD) (urinary uric acid; normal renal function (N = 8)): 13.8 (6.24) %
ReUR,0–24 h rate of urinary uric acid excretion, mean (SD) (urinary uric acid; normal renal function (N = 8)): 40.1 (12.1) mg/h
AeUR,0–24 h amount of urinary uric acid recovered in urine, mean (SD) (urinary uric acid; [5]): 393 (144) mg
FEUA,0–24 h fractional excretion of uric acid, mean (SD) (urinary uric acid; [5]): 12.7 (6.43) %
ReUR,0–24 h rate of urinary uric acid excretion, mean (SD) (urinary uric acid; [5]): 16.3 (6.02) mg/h
Time post-dose by which ReUR returned to baseline (urinary uric acid; verinurad 15 mg): ≤ 12 h

From article PMC6061379 (Clinical Drug Investigation, 2018)
